According to ChEMBL document CHEMBL1128678, “Preparation of 18F-labeled muscarinic agonist with M2 selectivity” (J Med Chem, 1995):
Values joined by “and” are separate entries in the source; they are usually repeats but may differ in a detail not shown here. Equal entries are not always repeated.

What was measured:
Rattus norvegicus [1] = assay: In vivo biodistribution in blood after 120 min of administration in rat; type: ADME, organism-based; settings: 2 h
How it was run: (§1)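 [18F] tracer formulated in PBS with under 10% ethanol; 15 μCi given by tail vein to Sprague-Dawley rats (200–250 g). Groups of five sacrificed at 15, 60 or 120 min. Brain dissected into 11 regions, with blood, heart, bone and lung also collected. Tissues weighed and counted, and % ID/g calculated; n = 5 or 6.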

Rattus norvegicus [2] = assay: In vivo biodistribution in blood after 15 min of administration in rat; type: ADME, organism-based; settings: 0.25 h; how it was run: as §1
Rattus norvegicus [3] = assay: In vivo biodistribution in blood after 60 min of administration in rat; type: ADME, organism-based; settings: 1 h; how it was run: as §1
Rattus norvegicus [4] = assay: In vivo biodistribution in blood at 60 min for no inhibitor was co-injected in rat; type: ADME, organism-based; settings: 1 h
Rattus norvegicus [5] = assay: In vivo biodistribution in bone after 120 min of administration in rat; type: ADME, organism-based, Bone element; settings: 2 h; how it was run: as §1
Rattus norvegicus [6] = assay: In vivo biodistribution in LT-THAL after 120 min of administration in rat; type: ADME, organism-based; settings: 2 h; how it was run: as §1
Rattus norvegicus [7] = assay: In vivo biodistribution in LT-THAL after 60 min of administration in rat; type: ADME, organism-based; settings: 1 h; how it was run: as §1
Rattus norvegicus [8] = assay: In vivo biodistribution in LT-THAL at 60 min for no inhibitor was co-injected in rat; type: ADME, organism-based; settings: 1 h
Rattus norvegicus [9] = assay: In vivo biodistribution in MEDULL after 120 min of administration in rat; type: ADME, organism-based; settings: 2 h; how it was run: as §1
Rattus norvegicus [10] = assay: In vivo biodistribution in MEDULL after 15 min of administration in rat; type: ADME, organism-based; settings: 0.25 h; how it was run: as §1
Rattus norvegicus [11] = assay: In vivo biodistribution in MEDULL after 60 min of administration in rat; type: ADME, organism-based; settings: 1 h; how it was run: as §1
Rattus norvegicus [12] = assay: In vivo biodistribution in PONS after 120 min of administration in rat; type: ADME, organism-based; settings: 2 h; how it was run: as §1
Rattus norvegicus [13] = assay: In vivo biodistribution in PONS after 15 min of administration in rat; type: ADME, organism-based; settings: 0.25 h; how it was run: as §1
Rattus norvegicus [14] = assay: In vivo biodistribution in PONS after 60 min of administration in rat; type: ADME, organism-based; settings: 1 h; how it was run: as §1
Rattus norvegicus [15] = assay: In vivo biodistribution in LT-CTX after 120 min of administration in rat; type: ADME, organism-based; settings: 2 h; how it was run: as §1
Rattus norvegicus [16] = assay: In vivo biodistribution in LT-CTX after 15 min of administration in rat; type: ADME, organism-based; settings: 0.25 h; how it was run: as §1
Rattus norvegicus [17] = assay: In vivo biodistribution in LT-CTX after 60 min of administration in rat; type: ADME, organism-based; settings: 1 h; how it was run: as §1
Rattus norvegicus [18] = assay: In vivo biodistribution in LT-CTX at 60 min for no inhibitor was co-injected in rat; type: ADME, organism-based; settings: 1 h
Rattus norvegicus [19] = assay: In vivo biodistribution in LT-HIPP after 120 min of administration in rat; type: ADME, organism-based; settings: 2 h; how it was run: as §1
Rattus norvegicus [20] = assay: In vivo biodistribution in LT-HIPP after 15 min of administration in rat; type: ADME, organism-based; settings: 0.25 h; how it was run: as §1
Rattus norvegicus [21] = assay: In vivo biodistribution in LT-HIPP after 60 min of administration in rat; type: ADME, organism-based; settings: 1 h; how it was run: as §1
Rattus norvegicus [22] = assay: In vivo biodistribution in LT-HIPP at 60 min for no inhibitor was co-injected in rat; type: ADME, organism-based; settings: 1 h
Rattus norvegicus [23] = assay: In vivo biodistribution in LT-STR after 120 min of administration in rat; type: ADME, organism-based; settings: 2 h; how it was run: as §1
Rattus norvegicus [24] = assay: In vivo biodistribution in LT-STR after 15 min of administration in rat; type: ADME, organism-based; settings: 0.25 h; how it was run: as §1
Rattus norvegicus [25] = assay: In vivo biodistribution in LT-STR after 60 min of administration in rat; type: ADME, organism-based; settings: 1 h; how it was run: as §1
Rattus norvegicus [26] = assay: In vivo biodistribution in LT-STR at 60 min for no inhibitor was co-injected in rat; type: ADME, organism-based; settings: 1 h
Rattus norvegicus [27] = assay: In vivo biodistribution in CBLL after 120 min of administration in rat; type: ADME, organism-based; settings: 2 h; how it was run: as §1
Rattus norvegicus [28] = assay: In vivo biodistribution in CBLL after 15 min of administration in rat; type: ADME, organism-based; settings: 0.25 h; how it was run: as §1
Rattus norvegicus [29] = assay: In vivo biodistribution in CBLL after 60 min of administration in rat; type: ADME, organism-based; settings: 1 h; how it was run: as §1
Rattus norvegicus [30] = assay: In vivo biodistribution in CBLL at 60 min for no inhibitor was co-injected in rat; type: ADME, organism-based; settings: 1 h
Rattus norvegicus [31] = assay: In vivo biodistribution in lung after 60 min of administration in rat; type: ADME, organism-based; settings: 1 h; how it was run: as §1
Rattus norvegicus [32] = assay: In vivo biodistribution in lung at 60 min for no inhibitor was co-injected in rat; type: ADME, organism-based; settings: 1 h
How it was run: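 [18F]tracer formulated in phosphate-buffered saline (<10% ethanol), 15 μCi injected via tail vein into Sprague-Dawley rats (200–250 g); no inhibitor co-injected. Animals sacrificed in groups of five at 60 min postinjection. Lung sample collected, weighed, counted for activity, and % ID/g calculated (n = 5 or 6).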

Rattus norvegicus [33] = assay: In vivo biodistribution in heart at 60 min as a function of 5 nM of (R,R) IQNB (inhibitor) in rat; type: ADME, organism-based; settings: 1 h
Rattus norvegicus [34] = assay: In vivo biodistribution in heart at 60 min for no inhibitor was co-injected in rat; type: ADME, organism-based; settings: 1 h
Rattus norvegicus [35] = assay: In vivo biodistribution in lung after 120 min of administration in rat; type: ADME, organism-based; settings: 2 h; how it was run: as §1
Rattus norvegicus [36] = assay: In vivo biodistribution in lung after 15 min of administration in rat; type: ADME, organism-based; settings: 0.25 h; how it was run: as §1
[37] = In vivo biodistribution in bone at 60 min for no inhibitor was co-injected in rat; type: ADME, organism-based, Bone element; settings: 1 h
[38] = In vivo biodistribution in heart after 120 min of administration.; type: ADME, organism-based; settings: 2 h; how it was run: as §1
Rattus norvegicus [39] = assay: In vivo biodistribution in heart after 15 min of administration in rat; type: ADME, organism-based; settings: 0.25 h; how it was run: as §1
Rattus norvegicus [40] = assay: In vivo biodistribution in heart after 60 min of administration in rat; type: ADME, organism-based; settings: 1 h; how it was run: as §1
Rattus norvegicus [41] = assay: In vivo biodistribution in heart at 60 min as a function of 500 nM of (R,S) -fluoromethyl QNB(inhibitor) in rat; type: ADME, organism-based; settings: 1 h
Rattus norvegicus [42] = assay: In vivo biodistribution in bone after 15 min of administration in rat; type: ADME, organism-based, Bone element; settings: 0.25 h; how it was run: as §1
Rattus norvegicus [43] = assay: In vivo biodistribution in bone after 60 min of administration in rat; type: ADME, organism-based, Bone element; settings: 1 h; how it was run: as §1
Rattus norvegicus [44] = assay: In vivo biodistribution in LT-CTX at 60 min for no inhibitor was co-injected co-injected in rat; type: ADME, organism-based; settings: 1 h
Rattus norvegicus [45] = assay: In vivo biodistribution in MEDULL at 60 min for no inhibitor was co-injected in rat; type: ADME, organism-based; settings: 1 h
[46] = biological target: T1, Muscarinic acetylcholine receptor M2 (Rattus norvegicus, UniProt P10980); assay: In vitro binding affinity towards Muscarinic acetylcholine receptor M2 was determined by measuring its ability to displace [3H]-AF-DX 384 from rat heart membranes; set-up: species or system Membrane
T1 sequence (P10980 whole entry): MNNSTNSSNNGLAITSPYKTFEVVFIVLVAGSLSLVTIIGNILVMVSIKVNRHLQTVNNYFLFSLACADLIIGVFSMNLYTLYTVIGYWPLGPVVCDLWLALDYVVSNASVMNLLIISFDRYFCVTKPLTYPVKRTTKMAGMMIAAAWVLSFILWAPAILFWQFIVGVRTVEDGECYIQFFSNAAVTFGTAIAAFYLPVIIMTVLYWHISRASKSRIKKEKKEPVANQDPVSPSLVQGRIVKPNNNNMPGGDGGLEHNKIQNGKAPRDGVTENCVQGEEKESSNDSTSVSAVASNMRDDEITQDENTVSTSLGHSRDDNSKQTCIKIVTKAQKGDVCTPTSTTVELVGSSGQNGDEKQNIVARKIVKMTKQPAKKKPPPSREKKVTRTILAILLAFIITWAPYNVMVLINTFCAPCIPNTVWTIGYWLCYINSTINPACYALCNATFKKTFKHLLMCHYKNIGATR
How it was run: (§2)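 Displacement binding performed by NovaScreen. For M1, the tracer was [3H]pirenzepine with bovine striatal membranes. For M2, it was [3H]AF-DX 384 with rat heart membranes. Ki values in nM were calculated by LIGAND analysis.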

[47] = biological target: T2, Muscarinic acetylcholine receptor M1 (Bos taurus, UniProt Q8WMX0); assay: In vitro binding affinity towards Muscarinic acetylcholine receptor M1 was determined by measuring its ability to displace [3H]pirenzepine from bovine striatal membranes; set-up: species or system Striatum, Membrane; how it was run: as §2
T2 sequence (Q8WMX0 whole entry): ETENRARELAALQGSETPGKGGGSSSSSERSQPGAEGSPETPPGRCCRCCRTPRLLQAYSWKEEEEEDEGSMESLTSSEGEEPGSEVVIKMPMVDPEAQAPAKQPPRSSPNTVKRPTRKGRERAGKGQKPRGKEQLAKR

[48] = biological target: Muscarinic acetylcholine receptor M3 (Cavia porcellus, UniProt Q8VH26); assay: In vitro binding affinity towards Muscarinic acetylcholine receptor M3 was determined by measuring its ability to displace [3H]-N-methyl- Scopolamine from guinea pig ileum; type: tissue-based
Sequence of Muscarinic acetylcholine receptor M3 (Q8VH26 whole entry): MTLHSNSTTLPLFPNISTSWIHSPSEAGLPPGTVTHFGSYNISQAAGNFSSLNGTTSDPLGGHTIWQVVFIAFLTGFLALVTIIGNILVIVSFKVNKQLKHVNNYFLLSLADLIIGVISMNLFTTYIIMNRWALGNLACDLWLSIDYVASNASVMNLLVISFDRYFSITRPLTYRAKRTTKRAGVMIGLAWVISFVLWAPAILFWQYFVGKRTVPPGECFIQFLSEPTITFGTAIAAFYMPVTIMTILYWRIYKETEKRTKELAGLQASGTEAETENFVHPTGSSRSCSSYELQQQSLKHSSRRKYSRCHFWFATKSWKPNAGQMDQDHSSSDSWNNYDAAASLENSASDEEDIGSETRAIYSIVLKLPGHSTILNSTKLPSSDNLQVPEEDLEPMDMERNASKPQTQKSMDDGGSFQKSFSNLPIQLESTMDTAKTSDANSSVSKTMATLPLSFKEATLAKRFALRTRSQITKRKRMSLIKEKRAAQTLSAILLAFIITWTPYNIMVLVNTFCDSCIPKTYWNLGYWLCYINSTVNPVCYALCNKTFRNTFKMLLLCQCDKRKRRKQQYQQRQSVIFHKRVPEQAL

## CN1CC=C(c2nsnc2SCCC[18F])CC1
Rattus norvegicus [1]
  ID/g: 0.1%
Rattus norvegicus [2]
  ID/g: 0.181%
Rattus norvegicus [3]
  ID/g: 0.124%
Rattus norvegicus [4]
  ID/g: 0.126% and 0.13% and 0.18%
Rattus norvegicus [5]
  ID/g: 0.993%
Rattus norvegicus [6]
  ID/g: 0.153%
Rattus norvegicus [7]
  ID/g: 0.293%
Rattus norvegicus [8]
  ID/g: 0.413% and 0.45% and 0.56%
Rattus norvegicus [9]
  ID/g: 0.226%
Rattus norvegicus [10]
  ID/g: 0.788%
Rattus norvegicus [11]
  ID/g: 0.438%
Rattus norvegicus [12]
  ID/g: 0.238%
Rattus norvegicus [13]
  ID/g: 0.824%
Rattus norvegicus [14]
  ID/g: 0.385%
Rattus norvegicus [15]
  ID/g: 0.139%
Rattus norvegicus [16]
  ID/g: 1.125%
Rattus norvegicus [17]
  ID/g: 0.368%
Rattus norvegicus [18]
  ID/g: 0.484% and 0.52%
Rattus norvegicus [19]
  ID/g: 0.119%
Rattus norvegicus [20]
  ID/g: 0.826%
Rattus norvegicus [21]
  ID/g: 0.363%
Rattus norvegicus [22]
  ID/g: 0.429% and 0.47% and 0.65%
Rattus norvegicus [23]
  ID/g: 0.123%
Rattus norvegicus [24]
  ID/g: 0.861%
Rattus norvegicus [25]
  ID/g: 0.353%
Rattus norvegicus [26]
  ID/g: 0.448% and 0.46% and 0.64%
Rattus norvegicus [27]
  ID/g: 0.154%
Rattus norvegicus [28]
  ID/g: 0.766%
Rattus norvegicus [29]
  ID/g: 0.285%
Rattus norvegicus [30]
  ID/g: 0.382% and 0.44% and 0.47%
Rattus norvegicus [31]
  ID/g: 0.261%
Rattus norvegicus [32]
  ID/g: 0.372%
Rattus norvegicus [33]
  ID/g: 0.13% and 0.43% and 0.49% and 0.46% and 0.44% and 0.54% and 0.63% and 0.42%
Rattus norvegicus [34]
  ID/g: 0.171%
Rattus norvegicus [35]
  ID/g: 0.156%
Rattus norvegicus [36]
  ID/g: 0.871%
[37]
  ID/g: 0.501%
[38]
  ID/g: 0.096%
Rattus norvegicus [39]
  ID/g: 0.324%
Rattus norvegicus [40]
  ID/g: 0.121%
Rattus norvegicus [41]
  ID/g: 0.17% and 0.44% and 0.43% and 0.39% and 0.48% and 0.56% and 0.61%
Rattus norvegicus [42]
  ID/g: 0.225%
Rattus norvegicus [43]
  ID/g: 0.762%
Rattus norvegicus [44]
  ID/g: 0.7%
Rattus norvegicus [45]
  ID/g: 0.529% and 0.63% and 0.71%

## CCCSc1nsnc1C1=CCN(C)CC1
[46]
  Ki: 1.5 nM
[47]
  Ki: 23 nM
[48]
  Ki: 163 nM

## CN1CCC=C(c2nsnc2SCCF)C1
[46]
  Ki: 1.8 nM
[47]
  Ki: 25 nM
[48]
  Ki: > 10000 nM

## CN1CCC=C(c2nsnc2SCCCF)C1
[46]
  Ki: 2.2 nM
[47]
  Ki: 7.4 nM
[48]
  Ki: 79.7 nM

## CN1CCC=C(c2nsnc2SCCCCCF)C1
[46]
  Ki: 6.3 nM
[47]
  Ki: 2.3 nM
[48]
  Ki: 160 nM

## CCCCCSc1nsnc1C1=CCN(C)CC1
[46]
  Ki: 4 nM
[47]
  Ki: 36 nM
[48]
  Ki: > 10000 nM
